ChEMBL document CHEMBL3860088, “Design, synthesis, and evaluation of novel porcupine inhibitors featuring a fused 3-ring system based on the 'reversed' amide scaffold” (Bioorg Med Chem, 2016)
Values belong to the compound of their own block, whether it stands above or below them. The source made the active and inactive calls. No cut-off for these calls is given here.

How the values were obtained:
[1] = target: T1, Protein-serine O-palmitoleoyltransferase porcupine (Mus musculus, UniProt Q9JJJ7); experiment: Inhibition of porcupine in mouse L Wnt3A cells co-cultured with HEK293 cells after 48 hrs by Super-top flash reporter gene assay; assay type: cell-based
T1 sequence (Q9JJJ7 whole entry): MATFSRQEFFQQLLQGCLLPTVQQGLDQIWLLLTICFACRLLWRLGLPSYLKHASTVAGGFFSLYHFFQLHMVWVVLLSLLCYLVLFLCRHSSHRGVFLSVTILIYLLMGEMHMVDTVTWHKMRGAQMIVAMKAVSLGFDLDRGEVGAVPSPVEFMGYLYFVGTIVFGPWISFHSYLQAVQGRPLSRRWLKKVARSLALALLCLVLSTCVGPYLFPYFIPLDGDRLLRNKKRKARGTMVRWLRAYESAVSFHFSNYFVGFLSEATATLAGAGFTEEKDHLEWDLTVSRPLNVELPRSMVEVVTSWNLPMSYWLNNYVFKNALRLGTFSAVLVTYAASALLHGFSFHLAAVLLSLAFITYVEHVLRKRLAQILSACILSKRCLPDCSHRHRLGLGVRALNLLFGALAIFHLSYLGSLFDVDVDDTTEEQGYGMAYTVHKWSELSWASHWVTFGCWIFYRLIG
Outline: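 Readout was luminescence inhibition in a co-culture of Wnt-producing LWnt3A cells with Wnt-responding HEK293 cells. Values are geometric means of at least two runs ± SEM, with a reference inhibitor run as a standard in every assay.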

[2] = target: T2, Protein-serine O-palmitoleoyltransferase porcupine (Homo sapiens) (UniProt Q9H237); experiment: Inhibition of porcupine in HEK293T cells transfected with pLibin-WNT3A plasmid assessed as reduction in Wnt3A secretion into cell culture medium at 0.1 uM after 48 hrs by Western blot method; assay type: cell-based; conditions: HEK-293T
T2 sequence (whole entry): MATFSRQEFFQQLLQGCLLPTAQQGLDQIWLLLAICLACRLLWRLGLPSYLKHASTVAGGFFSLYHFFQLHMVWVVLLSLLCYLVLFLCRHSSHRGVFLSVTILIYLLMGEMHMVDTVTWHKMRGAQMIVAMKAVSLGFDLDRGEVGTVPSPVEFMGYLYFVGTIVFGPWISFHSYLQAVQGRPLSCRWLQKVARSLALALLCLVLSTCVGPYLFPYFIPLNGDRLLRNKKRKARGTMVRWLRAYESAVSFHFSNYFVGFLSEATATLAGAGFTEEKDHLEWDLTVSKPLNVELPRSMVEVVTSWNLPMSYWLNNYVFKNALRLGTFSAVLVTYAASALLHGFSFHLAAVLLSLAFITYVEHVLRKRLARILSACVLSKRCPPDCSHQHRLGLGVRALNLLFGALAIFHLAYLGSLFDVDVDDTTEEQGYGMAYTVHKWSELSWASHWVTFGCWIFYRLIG
Outline: (§1)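 Cells were HEK293T transfected with pLinbin-Wnt3A plasmid or vehicle control, then exposed to compound (0.1 µM) or left untreated. After 48 h, Western blot was run on both the cell lysate and the culture medium to follow Wnt3A.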

[3] = Intrinsic clearance in rat liver microsomes at 1 uM preincubated for 10 mins followed by NADPH addition measured for 30 to 60 mins by LC-MS/MS analysis; assay type: ADME; conditions: read-out: CLH
CYP3A4 = CYP3A4 (Homo sapiens, UniProt P08684); experiment: Inhibition of CYP3A4 in human liver microsomes at 10 uM using midazolam as substrate preincubated for 10 mins followed by NADPH addition measured after 10 mins by LC-MS/MS analysis; assay type: ADME; conditions: probe midazolam
CYP2D6 = CYP2D6 (Homo sapiens, UniProt P10635); experiment: Inhibition of CYP2D6 in human liver microsomes at 10 uM using dextromethorphan as substrate preincubated for 10 mins followed by NADPH addition measured after 10 mins by LC-MS/MS analysis; assay type: ADME; conditions: probe dextromethorphan
[4] = Chemical stability in simulated gastric fluid assessed as remaining compound levels at 200 uM at 40 degC after 24 hrs by HPLC method; assay type: ADME; conditions: read-out: Stability
Outline: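 Test compound held at 200 µM in simulated gastric fluid, 40 °C for 24 h; remaining compound then assessed.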

CYP1A2 = target: T3, CYP1A2 (Homo sapiens, UniProt P05177); experiment: Inhibition of CYP1A2 in human liver microsomes at 10 uM preincubated for 10 mins followed by NADPH addition measured after 10 mins by LC-MS/MS analysis; assay type: ADME
T3 sequence (P05177 whole entry): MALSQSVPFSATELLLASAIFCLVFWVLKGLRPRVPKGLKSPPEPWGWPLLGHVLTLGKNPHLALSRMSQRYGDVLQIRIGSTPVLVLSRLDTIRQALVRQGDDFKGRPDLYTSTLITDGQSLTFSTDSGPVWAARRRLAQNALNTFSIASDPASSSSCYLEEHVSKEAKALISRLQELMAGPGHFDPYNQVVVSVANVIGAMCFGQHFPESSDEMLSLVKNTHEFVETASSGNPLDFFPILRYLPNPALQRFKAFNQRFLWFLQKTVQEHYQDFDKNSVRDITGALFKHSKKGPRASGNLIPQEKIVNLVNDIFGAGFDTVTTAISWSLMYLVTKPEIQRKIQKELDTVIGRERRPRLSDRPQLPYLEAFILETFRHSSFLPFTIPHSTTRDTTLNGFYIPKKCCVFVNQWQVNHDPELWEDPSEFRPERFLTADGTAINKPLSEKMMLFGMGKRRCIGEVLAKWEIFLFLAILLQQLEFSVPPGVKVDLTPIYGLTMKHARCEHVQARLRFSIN

[5] = Intrinsic clearance in human liver microsomes at 1 uM preincubated for 10 mins followed by NADPH addition measured for 30 to 60 mins by LC-MS/MS analysis; assay type: ADME; conditions: read-out: CLH
[6] = Half life in rat liver microsomes at 1 uM preincubated for 10 mins followed by NADPH addition measured for 30 to 60 mins by LC-MS/MS analysis; assay type: ADME
[7] = Metabolic stability in rat plasma assessed as remaining compound levels at 1 uM after 8 hrs by LC-MS/MS analysis; assay type: ADME, cell-free; conditions: read-out: Stability
[8] = Effect on Wnt3A level in HEK293T cells transfected with pLibin-WNT3A plasmid at 0.1 uM after 48 hrs by Western blot method; assay type: ADME, cell-based; conditions: human, hek-293t; outline: as §1
CYP2C19 = CYP2C19 (Homo sapiens, UniProt P33261); experiment: Inhibition of CYP2C19 in human liver microsomes at 10 uM preincubated for 10 mins followed by NADPH addition measured after 10 mins by LC-MS/MS analysis; assay type: ADME
[9] = Half life in mouse liver microsomes at 1 uM preincubated for 10 mins followed by NADPH addition measured for 30 to 60 mins by LC-MS/MS analysis; assay type: ADME
[10] = Half life in human liver microsomes at 1 uM preincubated for 10 mins followed by NADPH addition measured for 30 to 60 mins by LC-MS/MS analysis; assay type: ADME
[11] = Intrinsic clearance in mouse liver microsomes at 1 uM preincubated for 10 mins followed by NADPH addition measured for 30 to 60 mins by LC-MS/MS analysis; assay type: ADME; conditions: read-out: CLH
CYP2C9 = CYP2C9 (Homo sapiens, UniProt P11712); experiment: Inhibition of CYP2C9 in human liver microsomes at 10 uM preincubated for 10 mins followed by NADPH addition measured after 10 mins by LC-MS/MS analysis; assay type: ADME
[12] = Solubility of the compound in FaSSIF at pH 6.5 at 4 mg/ml by LC-MS/MS analysis; assay type: physicochemical
Outline: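 HCl salt suspended at 4 mg/mL in FaSSIF (pH 6.5), shaken 1 h, then equilibrated overnight at room temperature. After centrifugation, supernatant concentration was measured by LC-MS/MS.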

Sequence of CYP2C19 (P33261 whole entry): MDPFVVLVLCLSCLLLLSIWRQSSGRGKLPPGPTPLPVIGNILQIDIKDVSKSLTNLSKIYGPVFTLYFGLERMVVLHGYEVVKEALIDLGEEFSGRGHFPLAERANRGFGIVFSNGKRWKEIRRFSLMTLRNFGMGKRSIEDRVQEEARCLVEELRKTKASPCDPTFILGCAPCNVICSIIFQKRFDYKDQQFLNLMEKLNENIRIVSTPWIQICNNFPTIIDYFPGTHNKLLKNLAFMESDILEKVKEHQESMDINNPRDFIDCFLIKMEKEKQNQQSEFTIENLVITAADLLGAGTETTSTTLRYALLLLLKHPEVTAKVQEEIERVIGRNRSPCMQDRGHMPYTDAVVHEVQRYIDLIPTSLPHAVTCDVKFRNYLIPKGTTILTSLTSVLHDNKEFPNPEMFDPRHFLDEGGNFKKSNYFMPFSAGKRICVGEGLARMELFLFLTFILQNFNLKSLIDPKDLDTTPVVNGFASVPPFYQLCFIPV
Sequence of CYP2C9 (P11712 whole entry): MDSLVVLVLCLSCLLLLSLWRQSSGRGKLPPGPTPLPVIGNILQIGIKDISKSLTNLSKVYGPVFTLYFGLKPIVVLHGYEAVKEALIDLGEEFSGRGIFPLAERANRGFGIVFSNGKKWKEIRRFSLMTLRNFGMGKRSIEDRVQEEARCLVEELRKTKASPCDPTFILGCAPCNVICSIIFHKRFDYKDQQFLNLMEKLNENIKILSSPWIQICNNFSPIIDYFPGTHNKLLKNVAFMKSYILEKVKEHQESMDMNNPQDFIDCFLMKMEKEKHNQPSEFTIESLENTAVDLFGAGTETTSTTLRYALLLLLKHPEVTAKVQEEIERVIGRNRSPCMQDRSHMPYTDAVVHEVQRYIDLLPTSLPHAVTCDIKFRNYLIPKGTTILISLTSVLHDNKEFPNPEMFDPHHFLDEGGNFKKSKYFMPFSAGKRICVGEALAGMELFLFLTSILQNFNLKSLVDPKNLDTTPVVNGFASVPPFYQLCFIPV
Sequence of CYP2D6 (P10635 whole entry): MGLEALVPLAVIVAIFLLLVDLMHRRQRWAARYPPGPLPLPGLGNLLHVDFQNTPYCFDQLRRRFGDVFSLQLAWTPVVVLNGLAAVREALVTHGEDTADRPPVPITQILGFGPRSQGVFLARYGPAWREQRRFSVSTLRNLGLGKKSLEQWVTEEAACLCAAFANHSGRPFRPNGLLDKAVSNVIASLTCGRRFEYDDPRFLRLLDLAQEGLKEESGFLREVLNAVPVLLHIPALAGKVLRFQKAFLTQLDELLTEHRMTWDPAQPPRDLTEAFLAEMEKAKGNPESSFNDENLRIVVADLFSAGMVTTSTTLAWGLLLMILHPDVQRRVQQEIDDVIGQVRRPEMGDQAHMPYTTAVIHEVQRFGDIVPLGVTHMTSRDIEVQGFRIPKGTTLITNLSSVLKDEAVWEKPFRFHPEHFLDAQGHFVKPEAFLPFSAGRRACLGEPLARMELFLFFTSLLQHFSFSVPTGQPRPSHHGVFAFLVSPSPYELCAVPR
Sequence of CYP3A4 (P08684 whole entry): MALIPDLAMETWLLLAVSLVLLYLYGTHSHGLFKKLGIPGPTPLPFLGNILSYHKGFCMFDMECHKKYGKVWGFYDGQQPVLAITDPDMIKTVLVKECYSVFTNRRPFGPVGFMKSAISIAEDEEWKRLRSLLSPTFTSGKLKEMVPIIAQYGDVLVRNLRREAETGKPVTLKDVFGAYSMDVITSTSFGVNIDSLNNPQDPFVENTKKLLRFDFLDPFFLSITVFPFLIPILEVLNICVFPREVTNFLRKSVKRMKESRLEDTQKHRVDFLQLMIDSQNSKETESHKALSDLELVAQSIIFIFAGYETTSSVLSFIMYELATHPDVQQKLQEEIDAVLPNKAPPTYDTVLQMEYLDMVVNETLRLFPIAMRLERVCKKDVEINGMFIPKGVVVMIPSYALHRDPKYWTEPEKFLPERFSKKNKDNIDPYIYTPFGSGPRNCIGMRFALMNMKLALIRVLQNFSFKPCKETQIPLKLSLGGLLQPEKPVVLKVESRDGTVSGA

IC50 [1]: 6.2 nM
SMILES: Cc1cc(-c2ccc(CNC(=O)c3ccc4c(c3)[nH]c3ccccc34)cn2)ccn1

IC50 [1]: 60 nM
SMILES: Cc1cc(-c2ccc(CNC(=O)c3ccc4c(c3)C(F)(F)c3ccccc3-4)cc2)ccn1

inhibition [2]: Active
SMILES: Cc1cc(-c2ccc(CNC(=O)c3ccc4c(c3)[nH]c3ccccc34)cc2)ccn1 [listing 1 of 2 here]

CLint scaled at 1 µM [3]: 24 mL/min/kg
inhibition at 10 min, 10 µM (CYP3A4): 69%
inhibition at 10 min, 10 µM (CYP2D6): 37%
remaining at 24 h, 200 µM [4]: 100%
inhibition at 10 min, 10 µM (CYP1A2): 73%
IC50 [1]: 0.5 nM
CLint scaled at 1 µM [5]: 57 mL/min/kg
half-life at 1 µM [6]: 1.33 h
remaining at 8 h, 1 µM [7]: 100%
inhibition at 10 min, 10 µM (CYP2C19): 59%
half-life at 1 µM [9]: 0.917 h
half-life at 1 µM [10]: 0.517 h
CLint scaled at 1 µM [11]: 109 mL/min/kg
inhibition at 10 min, 10 µM (CYP2C9): 31%
SMILES: Cc1cc(-c2ncc(CNC(=O)c3ccc4c(c3)[nH]c3ccccc34)cc2F)ccn1 [listing 1 of 2 here]
Activity [8]: Non-Toxic

solubility [12]: 0.16 µM
SMILES: Cc1cc(-c2ccc(CNC(=O)c3ccc4c(c3)[nH]c3ccccc34)cc2)ccn1.Cl

CLint scaled at 1 µM [3]: 3 mL/min/kg
remaining at 24 h, 200 µM [4]: 66%
IC50 [1]: 0.9 nM
inhibition [2]: Active
CLint scaled at 1 µM [5]: 2 mL/min/kg
half-life at 1 µM [6]: 12.8 h
remaining at 8 h, 1 µM [7]: 100%
half-life at 1 µM [9]: 4.62 h
half-life at 1 µM [10]: 9.35 h
CLint scaled at 1 µM [11]: 22 mL/min/kg
SMILES: Cc1cc(-c2ncc(CC(=O)Nc3ccc(-c4cnccn4)cn3)cc2C)ccn1 [WNT-974]
Activity [8]: Non-Toxic

IC50 [1]: 701 nM
SMILES: O=C(NCc1ccc2c(c1)oc1ccccc12)c1ccc(-c2cnccn2)cc1

IC50 [1]: 44 nM
SMILES: Cc1cc(-c2ncc(CNC(=O)c3ccc4c(c3)C(=O)c3ccccc3-4)cc2F)ccn1

IC50 [1]: 3.1 nM
SMILES: Cc1cc(-c2ncc(CNC(=O)c3ccc4c(c3)oc3ccccc34)cc2F)ccn1

IC50 [1]: 9.2 nM
SMILES: Cc1cc(-c2ncc(CNC(=O)c3ccc4c(c3)Cc3ccccc3-4)cc2F)ccn1

IC50 [1]: 175 nM
SMILES: Cc1cc(-c2ncc(CNC(=O)c3ccc4c5ccccc5n(C)c4c3)cc2F)ccn1

IC50 [1]: 85 nM
SMILES: Cc1cc(-c2ccc(CNC(=O)c3ccc4c(c3)C(=O)c3ccccc3-4)cc2)ccn1

IC50 [1]: 314 nM
SMILES: O=C(NCc1ccc(-n2ccnc2)cc1)c1ccc2c(c1)[nH]c1ccccc12

CLint scaled at 1 µM [3]: 7 mL/min/kg
inhibition at 10 min, 10 µM (CYP3A4): 7%
inhibition at 10 min, 10 µM (CYP2D6): 9%
remaining at 24 h, 200 µM [4]: 100%
inhibition at 10 min, 10 µM (CYP1A2): 64%
IC50 [1]: 7.5 nM
CLint scaled at 1 µM [5]: 59 mL/min/kg
half-life at 1 µM [6]: 4.62 h
remaining at 8 h, 1 µM [7]: 100%
inhibition at 10 min, 10 µM (CYP2C19): 8%
half-life at 1 µM [9]: 0.717 h
half-life at 1 µM [10]: 0.5 h
CLint scaled at 1 µM [11]: 141 mL/min/kg
inhibition at 10 min, 10 µM (CYP2C9): -22%
SMILES: Cc1cc(-c2ccc(CNC(=O)c3ccc4c(c3)[nH]c3ccccc34)cc2)ccn1 [listing 2 of 2 here]
Activity [8]: Non-Toxic

IC50 [1]: 35 nM
SMILES: Cc1cc(-c2ccc(CNC(=O)c3ccc4c(c3)Cc3ccccc3-4)cc2)ccn1

IC50 [1]: 18 nM
SMILES: O=C(NCc1ccc(-c2ccncc2)cc1)c1ccc2c(c1)[nH]c1ccccc12

IC50 [1]: 9.1 nM
SMILES: Cc1cc(-c2ccc(CNC(=O)c3ccc4c(c3)oc3ccccc34)cc2)ccn1

IC50 [1]: 13 nM
SMILES: N#Cc1ccc2cc(CNC(=O)c3ccc4c(c3)[nH]c3ccccc34)ccc2c1

IC50 [1]: 119 nM
SMILES: Cc1cn(-c2ccc(CNC(=O)c3ccc4c(c3)[nH]c3ccccc34)cc2)cn1

IC50 [1]: 207 nM
SMILES: O=C(NCc1ccc2cnccc2c1)c1ccc2c(c1)[nH]c1ccccc12

IC50 [1]: > 1000 nM
SMILES: O=C(NCc1ccc2c(c1)Cc1ccccc1-2)c1ccc(-c2ccccc2)cc1

IC50 [1]: 1 nM
SMILES: Cc1cc(-c2ccc(CNC(=O)c3ccc(-c4ccccc4)cc3)cc2)ccn1

IC50 [1]: > 1000 nM
SMILES: Cc1cc(-c2ccc(CNC(=O)c3ccc4c5ccccc5n(C)c4c3)cc2)ccn1

IC50 [1]: 18 nM
SMILES: Cc1cc(-c2ccc(CNC(=O)c3ccc4c(c3)[nH]c3ccccc34)nc2)ccn1

IC50 [1]: > 1000 nM
SMILES: O=C(NCc1ccc2c(c1)Cc1ccccc1-2)c1ccc(-c2cnccn2)cc1

IC50 [1]: 16 nM
SMILES: Cc1cc(-c2ncc(CNC(=O)c3ccc4c(c3)C(F)(F)c3ccccc3-4)cc2F)ccn1

inhibition [2]: Active
SMILES: Cc1cc(-c2ncc(CNC(=O)c3ccc4c(c3)[nH]c3ccccc34)cc2F)ccn1 [listing 2 of 2 here]

IC50 [1]: 130 nM
SMILES: Cn1nccc1-c1ccc(CNC(=O)c2ccc3c(c2)[nH]c2ccccc23)cc1

IC50 [1]: 10 nM
SMILES: Cc1cc(-c2ncc(CNC(=O)c3ccc4c(c3)[nH]c3ccccc34)cc2C)ccn1

solubility [12]: 1.24 µM
SMILES: Cc1cc(-c2ncc(CNC(=O)c3ccc4c(c3)[nH]c3ccccc34)cc2F)ccn1.Cl
